Measured values taken from ChEMBL document CHEMBL3632584, “Further Optimization and Evaluation of Bioavailable, Mixed-Efficacy μ-Opioid Receptor (MOR) Agonists/δ-Opioid Receptor (DOR) Antagonists: Balancing MOR and DOR Affinities” (J Med Chem, 2015).
The source made the active and inactive calls.

Key:
Mus musculus [1] = test: Antinociceptive activity in C57BL/6 mouse assessed as time duration of action at 10 mg/kg, ip measured after 30 mins by warm water tail withdrawal assay; format: functional
How it was run: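 Male C57BL/6 mice given a single 10 mg/kg ip dose. Tail withdrawal from 50 °C water, 20 s cutoff, measured at varying times after dosing to follow duration of action. n=6.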

Mu-type opioid receptor [2] = molecular target: T1, Mu-type opioid receptor (Rattus norvegicus, UniProt P33535); test: Displacement of [3H]diprenorphine from rat mu-opioid receptor expressed in C6 cell membrane for 1 hr by liquid scintillation counting analysis; format: cell membranes
T1 sequence (P33535 whole entry): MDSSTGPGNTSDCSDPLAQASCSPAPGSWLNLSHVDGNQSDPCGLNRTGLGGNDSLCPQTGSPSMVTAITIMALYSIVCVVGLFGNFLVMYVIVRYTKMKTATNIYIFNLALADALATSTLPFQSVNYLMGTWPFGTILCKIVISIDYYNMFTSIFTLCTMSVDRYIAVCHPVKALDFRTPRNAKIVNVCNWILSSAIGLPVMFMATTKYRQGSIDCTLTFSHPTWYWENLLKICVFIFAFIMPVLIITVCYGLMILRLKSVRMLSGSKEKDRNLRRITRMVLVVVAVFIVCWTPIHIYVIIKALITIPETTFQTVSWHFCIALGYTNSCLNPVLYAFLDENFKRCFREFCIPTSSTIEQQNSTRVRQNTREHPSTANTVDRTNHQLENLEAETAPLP

[3] = molecular target: T2, Delta-type opioid receptor (Rattus norvegicus, UniProt P33533); test: Displacement of [3H]diprenorphine from rat delta-opioid receptor expressed in C6 cell membrane for 1 hr by liquid scintillation counting analysis; format: cell membranes
T2 sequence (P33533 whole entry): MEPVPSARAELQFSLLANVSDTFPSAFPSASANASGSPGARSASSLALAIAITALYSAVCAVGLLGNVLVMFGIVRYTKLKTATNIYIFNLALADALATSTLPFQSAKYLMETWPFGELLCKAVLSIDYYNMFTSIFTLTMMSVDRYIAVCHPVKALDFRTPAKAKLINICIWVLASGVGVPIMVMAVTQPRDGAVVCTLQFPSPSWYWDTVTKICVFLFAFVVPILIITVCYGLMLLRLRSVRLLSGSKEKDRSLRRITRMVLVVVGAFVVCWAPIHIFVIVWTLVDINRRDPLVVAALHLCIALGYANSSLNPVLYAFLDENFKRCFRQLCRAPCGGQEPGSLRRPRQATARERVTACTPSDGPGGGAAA

[4] = molecular target: T3, Kappa-type opioid receptor (Homo sapiens, UniProt P41145); test: Displacement of [3H]diprenorphine from human kappa-opioid receptor expressed in CHO cell membrane for 1 hr by liquid scintillation counting analysis; format: cell membranes
T3 sequence (P41145 whole entry): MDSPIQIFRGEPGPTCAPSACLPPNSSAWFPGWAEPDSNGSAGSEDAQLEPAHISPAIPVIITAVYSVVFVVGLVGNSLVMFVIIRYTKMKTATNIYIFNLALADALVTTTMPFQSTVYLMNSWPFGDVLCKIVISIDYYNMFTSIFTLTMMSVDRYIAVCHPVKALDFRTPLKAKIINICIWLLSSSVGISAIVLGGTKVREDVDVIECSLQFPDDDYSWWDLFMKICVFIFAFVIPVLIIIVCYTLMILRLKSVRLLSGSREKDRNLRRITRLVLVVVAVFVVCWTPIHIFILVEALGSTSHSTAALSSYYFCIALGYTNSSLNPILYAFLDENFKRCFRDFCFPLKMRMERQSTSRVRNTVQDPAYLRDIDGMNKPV
How it was run: (§1)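 Competition for 0.2 nM [3H]diprenorphine in membranes (20 µg protein) from C6 cells with rat MOR or DOR, or CHO cells with human KOR. 50 mM Tris-HCl pH 7.4, 1 h at room temperature, then GF/C filtration, five buffer washes, scintillation counting. Nonspecific binding set with 10 µM naloxone. Ki from logistic fit. Mean ± S.E.M., ≥3 assays in duplicate. DOR/MOR ratio taken from the Ki values.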

Mu-type opioid receptor [5] = molecular target: T1, Mu-type opioid receptor; test: Agonist activity at rat mu-opioid receptor expressed in C6 cell membrane assessed as [35S]GTPgammaS binding for 1 hr by liquid scintillation counting analysis; format: functional, cell membranes
[6] = molecular target: T2, Delta-type opioid receptor; test: Agonist activity at rat delta-opioid receptor expressed in C6 cell membrane assessed as [35S]GTPgammaS binding for 1 hr by liquid scintillation counting analysis; format: functional, cell membranes
[7] = molecular target: Mu-type opioid receptor (Rattus norvegicus) (UniProt P33535); test: Agonist activity at rat mu-opioid receptor expressed in C6 cell membrane assessed as [35S]GTPgammaS binding for 1 hr by liquid scintillation counting analysis relative to 10 uM DAMGO; format: functional, cell membranes
Chain of Mu-type opioid receptor (Rattus norvegicus) (P33535 whole entry): as the sequence (P33535 whole entry) above

[8] = molecular target: T3, Kappa-type opioid receptor; test: Agonist activity at human kappa-opioid receptor expressed in CHO cell membrane assessed as [35S]GTPgammaS binding for 1 hr by liquid scintillation counting analysis relative to 10 uM U69593; format: functional, cell membranes
[9] = molecular target: T3, Kappa-type opioid receptor; test: Agonist activity at human kappa-opioid receptor expressed in CHO cell membrane assessed as [35S]GTPgammaS binding for 1 hr by liquid scintillation counting analysis; format: functional, cell membranes
Mus musculus [10] = test: Antinociceptive activity in C57BL/6 mouse assessed as tail withdrawal latency upto 10 mg/kg, ip measured after 30 mins by warm water tail withdrawal assay; format: functional, organism-based
Rattus norvegicus = species: Rattus norvegicus; test: Selectivity ratio, ratio of Ki for rat delta-opioid receptor to Ki for rat mu-opioid receptor; how it was run: as §1
[11] = molecular target: Delta-type opioid receptor (Rattus norvegicus) (UniProt P33533); test: Agonist activity at rat delta-opioid receptor expressed in C6 cell membrane assessed as [35S]GTPgammaS binding for 1 hr by liquid scintillation counting analysis relative to 10 uM DPDPE; format: functional, cell membranes
Chain of Delta-type opioid receptor (Rattus norvegicus) (P33533 whole entry): as the sequence (P33533 whole entry) above

Mus musculus [12] = test: Antinociceptive activity in C57BL/6 mouse assessed as tail withdrawal latency time at 10 mg/kg, ip measured after 30 mins by warm water tail withdrawal assay; format: functional
Mus musculus [13] = test: Antinociceptive activity in ip dosed C57BL/6 mouse assessed as tail withdrawal latency measured 30 mins after drug challenge by warm water tail withdrawal assay; format: functional; details: for ED50: C57BL/6, Tail, 0.5 h
Plasma = test: Stability in C57BL/6 mouse plasma after 30 mins; format: ADME, cell-free; details: 0.5 h
Mus musculus [14] = test: Antinociceptive activity in ip dosed C57BL/6 mouse assessed as tail withdrawal latency pretreated with 1 mg/kg naltrexone for 30 mins measured 30 mins after drug challenge by warm water tail withdrawal assay; format: functional; details: C57BL/6, Tail
How it was run: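 Male C57BL/6 mice pretreated ip with 1 mg/kg naltrexone or saline 30 min before cumulative ip dosing to 3.2, 10 and 32 mg/kg. Tail withdrawal latency from 50 °C water, 20 s cutoff, read 30 min after each dose. ED50 from the dose-response.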

Row | Compound | Time (Mus musculus [1]) | Ki (Mu-type opioid receptor [2]) | Ki [3] | Ki [4] | EC50 (Mu-type opioid receptor [5]; read-out: EC50) | EC50 ([6]; c6) | Activity [7] | Activity [8] | EC50 ([9]; cho) | Activity (Mus musculus [10]) | Ratio Ki (Rattus norvegicus) | EC50 (Mu-type opioid receptor [5]; c6) | EC50 ([9]; read-out: EC50) | Activity [11] | Time (Mus musculus [12]) | EC50 ([6]; read-out: EC50) | ED50 (Mus musculus [13]) | Stability (Plasma) | Activity (Mus musculus [13]) | ED50 (Mus musculus [14])
1 | Cc1cc(O)cc(C)c1C[C@H](N)C(=O)N[C@@H]1CCNc2ccc(Cc3ccccc3)cc21 | >1 h |  |  |  |  |  |  |  |  |  |  |  |  |  |  |  |  |  |  | 
2 | CC(=O)N1CC[C@@H](NC(=O)[C@@H](N)Cc2c(C)cc(O)cc2C)c2cc(CC3CCc4ccccc43)ccc21 (mixture of isomers) |  | 0.03 nM | 0.84 nM | 15 nM | 15 nM | Not Active | 39% | 26% |  |  |  |  |  |  |  |  |  |  |  | 
3 | Cc1cc(O)cc(C)c1C[C@H](N)C(=O)N[C@@H]1CCCc2ccc(Cc3ccc4ccccc4c3)cc21 |  | 0.06 nM | 12 nM | 92 nM | 4.4 nM | Not Active | 72% |  | Not Active | inactive |  |  |  |  |  |  |  |  |  | 
4 | Cc1cc(O)cc(C)c1C[C@H](N)C(=O)N[C@@H]1CCCc2ccc(CC3CCCCC3)cc21 |  |  | 14 nM | 20 nM |  | Not Active | inactive | 25% |  |  | 117 | Not Active | 350 nM | inactive |  |  |  |  |  | 
5 | CC(=O)N1CC[C@@H](NC(=O)[C@@H](N)Cc2c(C)cc(O)cc2C)c2cc(CC3Cc4ccccc4C3)ccc21 |  | 0.05 nM | 0.44 nM | 12 nM | 0.56 nM | Not Active | 84% | 60% |  |  | 9 |  | 610 nM | inactive | 11 s |  |  |  |  | 
6 | Cc1cc(O)cc(C)c1C[C@H](N)C(=O)N[C@@H]1CCNc2ccc(CC3Cc4ccccc4C3)cc21 |  |  |  |  |  |  | 86% | 38% | Not Active | inactive | 26 |  |  | inactive |  |  |  |  |  | 
7 | CC(=O)N1CC[C@@H](NC(=O)[C@@H](N)Cc2c(C)cc(O)cc2C)c2cc(Cc3ccccc3)ccc21 |  | 0.13 nM | 1.8 nM | 87 nM | 6 nM |  | 76% | 29% |  | inactive | 14 |  | > 1300 nM | 26% |  | 68 nM |  |  |  | 
8 | Cc1cc(O)cc(C)c1C[C@H](N)C(=O)N[C@@H]1CCNc2ccc(CC3CCc4ccccc43)cc21 (mixture of isomers) |  | 0.05 nM | 6.8 nM | 19 nM | 9 nM | Not Active | 16% | 52% |  |  |  |  | 180 nM |  |  |  |  |  |  | 
9 | Cc1cc(O)cc(C)c1C[C@H](N)C(=O)N[C@@H]1CCNc2ccc(CC3CCCCC3)cc21 |  | 0.043 nM | 3.4 nM | 6.2 nM | 2.6 nM | Not Active | 57% | 36% |  | inactive | 79 |  | 97 nM | inactive |  |  |  |  |  | 
10 | Cc1cc(O)cc(C)c1C[C@H](N)C(=O)N[C@@H]1CCCc2ccc(Cc3cccc4ccccc34)cc21 |  | 0.39 nM | 5 nM | 63 nM | 14 nM | Not Active | 58% | inactive | Not Active | inactive | 13 |  |  | inactive |  |  |  |  |  | 
11 | CC(=O)N1CC[C@@H](NC(=O)[C@@H](N)Cc2c(C)cc(O)cc2C)c2cc(CC3CCCCC3)ccc21 |  | 0.03 nM | 0.32 nM | 8.4 nM | 0.61 nM |  | 70% | 33% |  | inactive | 11 |  | 240 nM | 26% |  | 14 nM |  |  |  | 
12 | CN1CC[C@]23c4c5ccc(O)c4O[C@H]2[C@@H](O)C=C[C@H]3[C@H]1C5 [MORPHINE] |  |  |  |  |  |  |  |  |  |  |  |  |  |  |  |  | 4.73 mg/kg |  |  | 
13 | CC(=O)N1CC[C@@H](NC(=O)[C@@H](N)Cc2c(C)cc(O)cc2C)c2cc(Cc3cccc4ccccc34)ccc21 |  | 0.06 nM | 1.3 nM | 4.3 nM | 0.48 nM | Not Active | 70% | inactive | Not Active | inactive | 22 |  |  | inactive |  |  |  | Stable |  | 
14 | Cc1cc(O)cc(C)c1C[C@H](N)C(=O)N[C@@H]1CCCc2ccc(Cc3ccccc3)cc21 |  | 0.045 nM | 4 nM | 19 nM | 2.9 nM | Not Active | 64% |  | Not Active |  |  |  |  |  | 14 s |  |  |  |  | 
15 | CC(=O)N1CC[C@@H](NC(=O)[C@@H](N)Cc2c(C)cc(O)cc2C)c2cc(Cc3ccc4ccccc4c3)ccc21 | >3 h | 0.04 nM | 0.23 nM | 48 nM | 0.93 nM | Not Active | 87% | inactive | Not Active |  | 6 |  |  | inactive |  |  | 4.72 mg/kg | Stable | Dose-dependent effect | 15.1 mg/kg
16 | Cc1cc(O)cc(C)c1C[C@H](N)C(=O)N[C@@H]1CCNc2ccc(Cc3ccc4ccccc4c3)cc21 |  |  |  |  |  |  | 96% | inactive |  |  |  |  |  | inactive | 10 s |  |  |  |  | 
17 | Cc1cc(O)cc(C)c1C[C@H](N)C(=O)N[C@@H]1CCNc2ccc(Cc3cccc4ccccc34)cc21 |  |  |  |  |  |  | 93% |  |  |  |  |  |  | 15% |  |  |  |  |  | 
